Most compounds without a hit are left out; they make up all but 2% or so of the library.
TCR CD3 inh = human TCR-CD3 binding inhibition. inhibition, % at 9.4 µM. 0.37% of 360,000 active. TAMRA-labeled TCR probe fluorescence, biochemical;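 note: recombinant mutant TCR 2C K166C tagged with TAMRA read by polarization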
SIAE primary = inhibitors of human sialic acid acetylesterase SIAE. Q9HAT2. SIAE FP-Rh probe binding, fluorescence polarization. inhibition, % at 9.66 µM. 0.69% of 370,000 active. AID 1053197;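 active = inhibition above a cutoff: mean of compounds within the control limits plus 3 SD of those, cut at about 17% in these data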
Target sequence (Q9HAT2 whole entry, looked up): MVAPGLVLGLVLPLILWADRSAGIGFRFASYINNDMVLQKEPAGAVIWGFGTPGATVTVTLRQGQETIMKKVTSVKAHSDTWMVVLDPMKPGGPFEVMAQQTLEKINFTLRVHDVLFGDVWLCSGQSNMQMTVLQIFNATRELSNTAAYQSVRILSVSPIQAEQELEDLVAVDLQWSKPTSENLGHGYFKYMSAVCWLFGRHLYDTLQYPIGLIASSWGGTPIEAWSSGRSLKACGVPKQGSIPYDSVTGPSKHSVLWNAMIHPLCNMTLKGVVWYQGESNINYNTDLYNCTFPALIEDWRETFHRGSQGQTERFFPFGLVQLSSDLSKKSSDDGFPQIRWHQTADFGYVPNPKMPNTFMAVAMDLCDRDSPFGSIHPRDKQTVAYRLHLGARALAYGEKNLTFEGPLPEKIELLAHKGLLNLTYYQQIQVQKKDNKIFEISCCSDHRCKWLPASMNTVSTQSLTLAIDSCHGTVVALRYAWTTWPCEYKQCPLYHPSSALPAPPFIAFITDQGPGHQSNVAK
HTRA1 inhibitor = inhibitors of human serine peptidase HTRA1 | Q92743 | recombinant HTRA1, FP-rhodamine activity-based probe, fluorescence polarization | inhibition, % at 5.96 µM | 0.5% of 340,000 active | AID 504803; in the data active = inhibition above about 36%
TDP2 inh = TDP2 (human) inhibition, absorbance primary screen. O95551. recombinant TDP2, T5PNP hydrolysis, p-nitrophenol absorbance 415 nm. inhibition, % at 12.8 µM. 0.34% of 370,000 active. AID 720702;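 active = inhibition above the mean of all tested compounds plus 3 SD, set per campaign, cut at about 25% in these data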
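Incubation: 2 h at 37 °C; Test system: recombinant human TDP2; Quantity: enzyme 120 nM; Read-out basis: percent inhibition; Medium: 50 mM Tris-HCl pH 7.5 with Mg2+, KCl, DTT, BSA; Repeats: single replicate; Compound: 12.8 µM single point, 1% DMSO; Signal: epi absorbance; Reagent: 5 mM T5PNP chromogenic substrate; Benchmarks: no-enzyme high, DMSO-plus-enzyme low.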
ABHD4 inh = inhibits mouse alpha/beta hydrolase domain 4. Q8VD66. purified mABHD4, FP-Rh probe fluorescence polarization. inhibition, % at 8.92 µM. 0.54% of 370,000 active. AID 720543;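 active = inhibition exceeding the mean over every tested compound plus 3 SD, cut at about 30% in these data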
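assay system = mABHD4 protein | compound dosing = single nominal dose of 8.92 µM, 0.89% DMSO final | read-out basis = percent inhibition of probe binding, normalized to plate controls | schedule = Enzyme–compound pre-incubation 45 min, then probe 60 min, both 25 °C | detection = fluorescence polarization, excitation 525 nm, emission 598 nm, BODIPY TMR filters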
PAD4 FP inh = PAD4 (human) enzyme inhibition; inhibition, % at 6.36 µM; Q9UM07; recombinant PAD4, RCA probe fluorescence polarization; 0.41% of 330,000 active; AID 485272;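 active = percent inhibition above a cutoff equal to the mean of all tested compounds plus 3 SD, cut at about 15% in these data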
BSA probe FL = counter-screen for TCR-CD3 interaction inhibitors: BSA probe; TAMRA-labeled BSA probe fluorescence counterscreen; inhibition, % at 9.4 µM; 10% of 1,200 active; shares compounds with TCR CD3 inh; in the data active = inhibition above about 23%
TCR-CD3 conf = confirmation of human TCR-CD3 interaction inhibitors; shares compounds with TCR CD3 inh; TAMRA-labeled TCR probe fluorescence binding assay; inhibition, % at 9.4 µM; 48% of 1,200 active
ABHD4 confirm = ABHD4 (mouse) inhibition, FP confirmation; shares compounds with ABHD4 inh; purified mABHD4, FP-Rh probe fluorescence polarization; inhibition, % at 8.92 µM; 55% of 1,800 active; AID 720658;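 active = mean inhibition across replicates above the hit cutoff set in the primary screen, cut at about 30% in these data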
SIAE inh conf = human SIAE inhibition, confirmation; shares compounds with SIAE primary; SIAE FP-Rh activity-based probe, fluorescence polarization; inhibition, % at 9.66 µM; 13% of 2,300 active; AID 1117263;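 active = mean inhibition of the replicates above the hit cutoff set in the primary screen, cut at about 17% in these data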;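 note: inhibitors lower polarization as more probe stays unbound to SIAE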
Of the large screens only hits and unclear results are named; the others gave an inactive call (follow-up assays come after a bar, where shown). Cut-off read from the data, not from the text of the source, unless noted: active = inhibition above about 19%; inactive = the rest.

CCOc1ccccc1OCCCC(=O)N1CCN(S(=O)(=O)c2cccc(F)c2)CC1	none
CCn1ccnc1[C@@H]1C[C@H]2CN(Cc3ccccc3OC)C(=O)[C@]23CCCN13	none
Cc1nn(C2CCCO2)c(=O)nc1N (centres undefined)	none (no result: HTRA1 inhibitor)
Cc1nc2sccn2c(=O)c1S(=O)(=O)NCc1ccccc1	none
CCN(CC)S(=O)(=O)c1cccc(C(=O)N/N=C/c2ccc(O)c(O)c2O)c1	TCR CD3 inh 31, SIAE primary 34, ABHD4 inh 42 | BSA probe FL inactive | TCR-CD3 conf 29 | ABHD4 confirm 52 | SIAE inh conf inactive
CC(=O)OCCNc1cc(N2CCN(C)CC2)c2noc3c2c1C(=O)c1ccccc1-3	TCR CD3 inh 23.8, ABHD4 inh 32.5 (no result: PAD4 FP inh) | BSA probe FL inactive | TCR-CD3 conf inactive | ABHD4 confirm inactive
Cc1nn(C)c(C)c1N1C(=O)c2cccc3c(N)ccc(c23)C1=O	TCR CD3 inh 49, SIAE primary 28, ABHD4 inh 43, PAD4 FP inh 31 | BSA probe FL 57 | TCR-CD3 conf 47 | ABHD4 confirm 39 | SIAE inh conf 21
O=C1NC(=O)C(c2ccccc2[N+](=O)[O-])=C1Nc1ccc(O)c(Cl)c1	TCR CD3 inh 20, SIAE primary 19, ABHD4 inh 43, PAD4 FP inh 46 | BSA probe FL inactive | TCR-CD3 conf inactive | ABHD4 confirm inactive | SIAE inh conf inactive
O=c1c(O)c(-c2ccc(O)c(O)c2)oc2cc(O)cc(O)c12	TCR CD3 inh 19.5, SIAE primary 18.4, ABHD4 inh 33.9 | BSA probe FL inactive | TCR-CD3 conf inactive | ABHD4 confirm 32.9 | SIAE inh conf inactive
Cc1ccc(N(C)c2nc(N)nc(N)c2N=O)cc1	TCR CD3 inh 197, SIAE primary 52, ABHD4 inh 85 (no result: HTRA1 inhibitor, PAD4 FP inh) | BSA probe FL active | TCR-CD3 conf 198 | SIAE inh conf 95
COc1cc(C=NNC(=O)Cn2nc(C)cc2C)ccc1OC(=O)C1CC1	TCR CD3 inh 30.1, SIAE primary 19.9 | BSA probe FL inactive | TCR-CD3 conf inactive | SIAE inh conf inactive
O=C(Cc1ccccc1)NNC(=S)NC(=O)c1cccnc1	TCR CD3 inh 27, SIAE primary 17 (no result: HTRA1 inhibitor) | BSA probe FL inactive | TCR-CD3 conf 21 | SIAE inh conf inactive
NC1=NC(=O)/C(=C\c2ccco2)S1	TCR CD3 inh 23.2, ABHD4 inh 31.0 | BSA probe FL inactive | TCR-CD3 conf inactive | ABHD4 confirm inactive
CCOC(=O)C1=C(C)OC(N)=C(C#N)C1c1c(C)nn(-c2ccccc2)c1Cl (centres undefined)	none
COc1ccc(NC(=O)Nc2ccc([N+](=O)[O-])cc2)cn1	none
Oc1ccc(CCc2ccccc2)c2cccnc12	none (no result: TCR CD3 inh, HTRA1 inhibitor, PAD4 FP inh)
Cc1ccc2nc(-c3ccc(NC(=O)CN(c4ccccc4C)S(C)(=O)=O)cc3)sc2c1	none
COc1ccc(CNc2ncnc3c2[nH]c2ccccc23)cc1	none (no result: HTRA1 inhibitor)
CCOC(=O)c1c(C)[nH]c(C(=O)COC(=O)c2cnccn2)c1C	TCR CD3 inh 38.2, SIAE primary 20.1 | BSA probe FL inactive | TCR-CD3 conf inactive | SIAE inh conf inactive
COc1cccc(/C=N/Nc2snc(SC)c2C#N)c1	none
CCO/C(C)=N/Oc1cccc(N(C)C)c1	TCR CD3 inh 25.9, SIAE primary 22.9, ABHD4 inh 43.1 (no result: HTRA1 inhibitor, PAD4 FP inh) | BSA probe FL inactive | TCR-CD3 conf inactive | SIAE inh conf inactive
COc1cccc(C(=O)NCCS(=O)(=O)N2CCCC(C)C2)c1 (centres undefined)	none (no result: PAD4 FP inh)
COc1cc(O)c2c(=O)c3c(O[C@H]4O[C@@H](CO)[C@H](O)[C@@H](O)[C@@H]4O)ccc(O)c3oc2c1	none

Screening data from PubChem BioAssay.
